# Results reported in ChEMBL document CHEMBL1148732, “New 2-arylpyrazolo[3,4-c]quinoline derivatives as potent and selective human A3 adenosine receptor antagonists. Synthesis, pharmacological evaluation, and ligand-receptor modeling studies” (J Med Chem, 2007).
# Assays:
# [1] = target: T1, Adenosine receptor A1 (Homo sapiens, UniProt P30542); assay: Displacement of [3H]DPCPX from human adenosine A1 receptor expressed in CHO cells; type: cell-based
# T1 sequence (P30542 whole entry): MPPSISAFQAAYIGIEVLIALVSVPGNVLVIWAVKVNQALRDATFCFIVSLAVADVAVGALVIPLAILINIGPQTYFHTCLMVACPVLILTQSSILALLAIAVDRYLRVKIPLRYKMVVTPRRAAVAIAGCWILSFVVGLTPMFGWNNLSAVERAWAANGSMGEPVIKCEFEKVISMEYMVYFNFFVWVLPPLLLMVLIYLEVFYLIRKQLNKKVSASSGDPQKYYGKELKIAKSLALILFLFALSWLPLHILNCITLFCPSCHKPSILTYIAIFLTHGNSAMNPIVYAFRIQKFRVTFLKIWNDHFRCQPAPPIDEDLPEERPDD
# How it was run: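 Five concentrations in triplicate. IC50 by nonlinear regression, converted to Ki with Cheng-Prusoff. Means ± SEM of four assays.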
# [2] = target: T2, Adenosine receptor A2a (Homo sapiens, UniProt P29274); assay: Displacement of [3H]NECA from human adenosine A2A receptor expressed in CHO cells; type: cell-based
# T2 sequence (P29274 whole entry): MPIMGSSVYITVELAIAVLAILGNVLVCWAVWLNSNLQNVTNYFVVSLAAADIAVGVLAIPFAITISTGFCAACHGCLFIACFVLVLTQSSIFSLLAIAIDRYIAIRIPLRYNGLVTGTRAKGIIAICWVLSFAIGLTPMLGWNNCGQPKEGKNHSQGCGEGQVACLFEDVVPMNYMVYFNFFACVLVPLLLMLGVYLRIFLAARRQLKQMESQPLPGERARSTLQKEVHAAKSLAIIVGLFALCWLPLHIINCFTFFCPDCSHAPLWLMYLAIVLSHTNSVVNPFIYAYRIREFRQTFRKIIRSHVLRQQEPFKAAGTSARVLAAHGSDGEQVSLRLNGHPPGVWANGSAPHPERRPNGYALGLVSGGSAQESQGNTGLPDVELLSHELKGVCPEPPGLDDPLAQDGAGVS
# [3] = target: T2, Adenosine receptor A2a; assay: Displacement of [3H]NECA from human adenosine A2A receptor expressed in CHO cells at 10 uM; type: cell-based
# [4] = target: T3, Adenosine receptor A1 (Homo sapiens) (UniProt P30542); assay: Displacement of [3H]DPCPX from human adenosine A1 receptor expressed in CHO cells at 10 uM; type: cell-based
# T3 sequence (whole entry): T1 sequence (P30542 whole entry)
# [5] = target: T4, Adenosine receptor A3 (Homo sapiens, UniProt P0DMS8); assay: Displacement of [125I]AB-MECA from human adenosine A3 receptor expressed in CHO cells; type: cell-based
# T4 sequence (P0DMS8 whole entry): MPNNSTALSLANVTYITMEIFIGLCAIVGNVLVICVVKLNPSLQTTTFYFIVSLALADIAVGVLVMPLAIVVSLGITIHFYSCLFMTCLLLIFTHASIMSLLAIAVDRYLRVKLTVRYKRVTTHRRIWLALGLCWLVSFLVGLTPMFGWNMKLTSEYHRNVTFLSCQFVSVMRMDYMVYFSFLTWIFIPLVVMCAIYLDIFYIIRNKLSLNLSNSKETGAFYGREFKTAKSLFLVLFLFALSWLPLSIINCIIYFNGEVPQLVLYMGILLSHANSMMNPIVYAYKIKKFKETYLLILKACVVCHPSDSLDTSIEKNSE
# How it was run: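 Five displacer concentrations, each in triplicate. IC50 by nonlinear regression, converted to Ki with Cheng-Prusoff. Means ± SEM of four separate assays.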
# [6] = target: Adenosine receptor A2a (Rattus norvegicus) (UniProt P30543); assay: Displacement of [3H]CGS 21680 from Wistar rat adenosine A2A receptor at 10 uM
# Adenosine receptor A2a (Rattus norvegicus), sequence (P30543 whole entry): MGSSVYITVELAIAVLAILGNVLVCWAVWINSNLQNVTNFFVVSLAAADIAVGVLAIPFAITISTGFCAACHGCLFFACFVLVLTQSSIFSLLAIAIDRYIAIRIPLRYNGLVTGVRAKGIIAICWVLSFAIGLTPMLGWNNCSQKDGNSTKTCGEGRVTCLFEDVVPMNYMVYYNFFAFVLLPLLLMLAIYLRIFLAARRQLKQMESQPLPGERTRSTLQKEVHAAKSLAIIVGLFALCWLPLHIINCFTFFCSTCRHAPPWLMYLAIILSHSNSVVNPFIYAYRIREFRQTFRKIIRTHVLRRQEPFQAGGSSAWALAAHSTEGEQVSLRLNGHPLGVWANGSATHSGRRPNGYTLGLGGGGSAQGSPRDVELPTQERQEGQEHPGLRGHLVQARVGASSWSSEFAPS
# [7] = target: T5, Adenosine receptor A3 (Rattus norvegicus) (UniProt P28647); assay: Antagonist activity at adenosine A3 receptor in Wistar rat hippocampal slices by prevention of glucose deprivation-induced synaptic impairment assessed as synaptic recovery at 100 nM; type: functional, tissue-based; set-up: scale not given: the % may be the effect or the level left; conditions: Hippocampus
# T5 sequence (whole entry): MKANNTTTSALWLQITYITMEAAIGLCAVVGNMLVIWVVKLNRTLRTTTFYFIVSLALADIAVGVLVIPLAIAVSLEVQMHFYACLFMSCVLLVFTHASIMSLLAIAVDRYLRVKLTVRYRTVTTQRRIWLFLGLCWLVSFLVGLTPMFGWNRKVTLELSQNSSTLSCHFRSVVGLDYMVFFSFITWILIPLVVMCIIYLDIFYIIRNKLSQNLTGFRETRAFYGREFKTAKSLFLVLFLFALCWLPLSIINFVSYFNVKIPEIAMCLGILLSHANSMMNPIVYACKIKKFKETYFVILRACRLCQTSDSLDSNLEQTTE
# How it was run: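 Male Wistar rat hippocampal slices (400 µm) superfused with oxygenated aCSF at 30-32 °C and 2 mL/min. CA1 fepsps were evoked from stratum radiatum. OGD was 7 min of glucose-free aCSF gassed with 95% N2-5% CO2. Antagonist (100 nM) was given from 10 min before until 5 min after OGD. Readout: fepsp amplitude at 15 min reperfusion as % of the 5-min pre-OGD baseline; n=5, one-way ANOVA with Newman-Keuls.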
# [8] = target: T5, Adenosine receptor A3 (Rattus norvegicus); assay: Displacement of [3H](R)-PIA from Wistar rat adenosine A3 receptor at 1 uM
# How it was run: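 Rat testis membranes (0.1-0.2 mg protein) incubated with 4 nM [3H]-(R)-PIA and 150 nM DPCPX to block A1 sites. Buffer: 50 mM Tris/HCl pH 7.4, 1 mM EDTA, 10 mM MgCl2. Nonspecific binding defined with 15 µM (R)-PIA. Separation by filtration and scintillation counting. Result is % displacement at 1 µM.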
# [9] = target: T4, Adenosine receptor A3; assay: Antagonist activity at human adenosine A3 receptor expressed in CHO cells assessed as inhibition of NECA-induced cAMP accumulation; type: functional, cell-based
# How it was run: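 CHO cells stably expressing hA3 were plated and used after 48 h. They were preincubated 15 min at 37 °C with Ro 20-1724 (20 µM) and adenosine deaminase (1 U/mL). Compounds at several concentrations were then added with 100 nM NECA and 10 µM forskolin for 15 min at 37 °C. Lysis in 0.4 N HCl. cAMP was measured by competitive binding against [3H]cAMP (2 nM) with adrenal binding protein, 150 min at 4 °C. EC50 from sigmoid nonlinear regression.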
# [10] = target: T6, Adenosine receptor A1 (Rattus norvegicus) (UniProt P25099); assay: Displacement of [3H]DPCPX from Wistar rat adenosine A1 receptor at 10 uM
# T6 sequence (whole entry): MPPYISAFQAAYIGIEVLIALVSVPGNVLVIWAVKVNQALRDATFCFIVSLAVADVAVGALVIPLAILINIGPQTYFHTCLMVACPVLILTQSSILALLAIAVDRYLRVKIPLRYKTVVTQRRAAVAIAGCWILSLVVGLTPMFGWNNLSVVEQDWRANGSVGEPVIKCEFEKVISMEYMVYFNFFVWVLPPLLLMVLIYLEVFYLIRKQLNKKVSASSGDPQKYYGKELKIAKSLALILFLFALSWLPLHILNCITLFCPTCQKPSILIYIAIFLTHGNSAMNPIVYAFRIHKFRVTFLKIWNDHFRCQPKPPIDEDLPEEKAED
# How it was run: (§1)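 Male Wistar rat cortex membranes (40-50 µg protein) incubated 180 min at 25 °C with 0.2-0.5 nM [3H]DPCPX. Buffer: 50 mM Tris/HCl, 2 mM MgCl2, pH 7.7. Run in triplicate. Nonspecific binding defined with 20 µM R-PIA. GF/C filtration; KD 0.51 nM.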
# [11] = target: T7, Adenosine receptor A1 (Rattus norvegicus, UniProt P25099); assay: Displacement of [3H]DPCPX from Wistar rat adenosine A1 receptor; how it was run: as §1
# T7 sequence (P25099 whole entry): T6 sequence (whole entry)
# [12] = target: T8, Adenosine receptor A3 (Homo sapiens) (UniProt P0DMS8); assay: Displacement of [125I]AB-MECA from human adenosine A3 receptor expressed in CHO cells at 1 uM; type: cell-based
# T8 sequence (whole entry): T4 sequence (P0DMS8 whole entry)
Ki [1] [µM],Activity [3] [%],Activity [4] [%],Ki [5] [µM],also measured,Compound
0.045,,,,Ki [2]: 0.329 µM,Cc1ccc(-n2cc3c(n2)c(N)nc2ccccc23)cc1
,3,0,,,CC(=O)Nc1nc2ccccc2c2cn(-c3ccccc3)nc12
0.04,,,,,COc1ccc(-n2cc3c(n2)c(N)nc2ccccc23)cc1
,39,5,0.257,,Cc1ccc(-n2cc3c(n2)c(NC(=O)NCc2ccccc2)nc2ccccc23)cc1
0.629,26,,0.0044,,Cc1ccc(-n2cc3c(n2)c(NC(=O)c2ccccc2)nc2ccccc23)cc1
,0,47,0.009,,COc1ccc(-n2cc3c(n2)c(NC(=O)C(c2ccccc2)c2ccccc2)nc2ccccc23)cc1
0.012,46,,,,Cc1cccc(-n2cc3c(n2)c(=O)[nH]c2ccccc23)c1
6.8,20,,0.00335,,Cc1cccc(-n2cc3c(n2)c(NC(=O)NCc2ccccc2)nc2ccccc23)c1
0.057,,,0.0043,Ki [2]: 2.86 µM,Cc1cccc(-n2cc3c(n2)c(NC(=O)c2ccccc2)nc2ccccc23)c1
0.06,24,,0.0039,,Cc1cccc(-n2cc3c(n2)c(NC(=O)Cc2ccccc2)nc2ccccc23)c1
0.455,,,0.123,Ki [2]: 1.5 µM,CC(=O)Nc1nc2ccccc2c2cn(-c3ccc(C)cc3)nc12
0.032,,,0.229,Ki [2]: 0.486 µM,COc1cccc(-n2cc3c(n2)c(N)nc2ccccc23)c1
,21,55,0.0056,,Cc1ccc(-n2cc3c(n2)c(NC(=O)Cc2ccccc2)nc2ccccc23)cc1
,32,8,0.0745,,O=c1[nH]c2ccccc2c2cn(Cc3ccccc3)nc12
0.357,0,,0.0855,,O=c1[nH]c2ccccc2c2cn(-c3ccc([N+](=O)[O-])cc3)nc12
,7,25,0.0172,Activity [6]: 2%; Activity [7]: 84%; Activity [8]: 28%; EC50 [9]: 0.0112 µM; Activity [10]: 11%,COc1ccc(-n2cc3c(n2)c(N(C(=O)c2ccccc2)C(=O)c2ccccc2)nc2ccccc23)cc1
,9,0,,,O=C(Nc1nc2ccccc2c2cn(-c3ccccc3)nc12)c1ccccc1
0.203,43,,,,O=c1[nH]c2ccccc2c2cn(-c3ccccc3)nc12

Ki [1] [µM],Activity [3] [%],Activity [4] [%],Ki [5] [µM],also measured,Compound
0.029,44,,,,Cc1ccc(-n2cc3c(n2)c(=O)[nH]c2ccccc23)cc1
0.014,52,,0.0073,,COc1cccc(-n2cc3c(n2)c(=O)[nH]c2ccccc23)c1
,21,0,0.0089,Activity [6]: 26%; Activity [7]: 47%; Activity [8]: 30%; EC50 [9]: 0.0038 µM; Ki [11]: 1.49 µM,O=C(Nc1nc2ccccc2c2cn(-c3ccccc3)nc12)C(c1ccccc1)c1ccccc1
,0,32,0.03,,Cc1ccc(-n2cc3c(n2)c(N(C(=O)c2ccccc2)C(=O)c2ccccc2)nc2ccccc23)cc1
0.25,39,,0.0034,,COc1ccc(-n2cc3c(n2)c(NC(=O)c2ccccc2)nc2ccccc23)cc1
0.559,4,,0.014,,Cc1cccc(-n2cc3c(n2)c(NC(=O)C(c2ccccc2)c2ccccc2)nc2ccccc23)c1
,3,0,,,O=C(NCc1ccccc1)Nc1nc2ccccc2c2cn(-c3ccccc3)nc12
0.176,25,,,,COc1ccc(-n2cc3c(n2)c(=O)[nH]c2ccccc23)cc1
0.201,51,,0.0045,,COc1ccc(-n2cc3c(n2)c(NC(=O)Cc2ccccc2)nc2ccccc23)cc1
2.88,0,,0.102,,COc1ccc(-n2cc3c(n2)c(NC(C)=O)nc2ccccc23)cc1
0.659,,,,,Nc1nc2ccccc2c2cn(-c3ccccc3)nc12
0.203,10,,0.031,,CC(=O)Nc1nc2ccccc2c2cn(-c3cccc(C)c3)nc12
,0,43,,Activity [12]: 40%,COc1ccc(-n2cc3c(n2)c(NC(=O)NCc2ccccc2)nc2ccccc23)cc1
,3,32,0.0115,,Cc1ccc(-n2cc3c(n2)c(NC(=O)C(c2ccccc2)c2ccccc2)nc2ccccc23)cc1
,20,42,0.0232,,Cc1cccc(-n2cc3c(n2)c(N(C(=O)c2ccccc2)C(=O)c2ccccc2)nc2ccccc23)c1
,0,0,0.0061,,O=C(c1ccccc1)N(C(=O)c1ccccc1)c1nc2ccccc2c2cn(-c3ccccc3)nc12
0.021,,,,Ki [2]: 0.228 µM,Cc1cccc(-n2cc3c(n2)c(N)nc2ccccc23)c1
,15,5,,,O=C(Cc1ccccc1)Nc1nc2ccccc2c2cn(-c3ccccc3)nc12
